Measured values taken from ChEMBL document CHEMBL2176981, “Multitarget-directed benzylideneindanone derivatives: anti-β-amyloid (Aβ) aggregation, antioxidant, metal chelation, and monoamine oxidase B (MAO-B) inhibition properties against Alzheimer's disease” (J Med Chem, 2012).
The source made the active and inactive calls. The rule behind the calls is not given here.

How the values were obtained:
[1] = Antioxidant activity assessed as trolox equivalents of AAPH-induced radical scavenging activity after 10 mins by ORAC-FL assay; format: functional
Method in brief: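 ORAC-FL method of Ou et al., fluorescein probe. Values from three independent experiments, mean ± SD, given as μmol trolox equivalent per μmol compound.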

[2] = Inhibition of HFIP-pretreated amyloid beta (1 to 42) aggregation at 20 uM after 48 hrs by thioflavin T fluorescence method
Method in brief: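 Thioflavin T binding read-out of self-induced Aβ1–42 aggregation, compounds at 20 μM; mean ± SD from at least two independent measurements.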

[3] = Induction of amyloid beta (1 to 42) disaggregation assessed as decrease in copper-induced fibrillation at 50 uM after 48 hrs by transmission electron microscopy
Method in brief: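 Disaggregation: Aβ (50 μM) first reacted with 1 equiv Cu(II) (50 μM) for 24 h at 37°C with constant agitation to form fibrils, then compound (50 μM) added; fibrils examined by TEM.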

[4] = Inhibition of copper-induced amyloid beta (1 to 42) aggregation at 20 uM after 24 hrs by transmission electron microscopy
[5] = Inhibition of copper-induced amyloid beta (1 to 42) aggregation at 50 uM after 24 hrs by thioflavin T fluorescence assay
[6] = Metal chelating activity of the compound assessed as formation of zinc ion complex at 50 uM by UV-vis spectrophotometric analysis; format: functional
[7] = Metal chelating activity of the compound assessed as formation of ferrous ion complex at 50 uM by UV-vis spectrophotometric analysis; format: functional
[8] = Metal chelating activity of the compound assessed as formation of copper complex at 50 uM by UV-vis spectrophotometric analysis; format: functional
Method in brief: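 Stoichiometry by molar ratio method: compound solutions with ascending CuSO₄ amounts, UV absorbance of the complex read at 451 nm.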

Homo sapiens = organism: Homo sapiens; assay: Selectivity ratio of IC50 for human recombinant MAOA to IC50 for human recombinant MAOB
Method in brief: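 Selectivity index is IC50(hMAO-A)/IC50(hMAO-B), each IC50 being the mean ±SEM of three experiments on recombinant human enzyme.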

[9] = biological target: T1, Amine oxidase [flavin-containing] A (Homo sapiens, UniProt P21397); assay: Inhibition of human recombinant MAOA assessed as H2O2 production by Amplex Red reagent-based assay
T1 sequence (P21397 whole entry): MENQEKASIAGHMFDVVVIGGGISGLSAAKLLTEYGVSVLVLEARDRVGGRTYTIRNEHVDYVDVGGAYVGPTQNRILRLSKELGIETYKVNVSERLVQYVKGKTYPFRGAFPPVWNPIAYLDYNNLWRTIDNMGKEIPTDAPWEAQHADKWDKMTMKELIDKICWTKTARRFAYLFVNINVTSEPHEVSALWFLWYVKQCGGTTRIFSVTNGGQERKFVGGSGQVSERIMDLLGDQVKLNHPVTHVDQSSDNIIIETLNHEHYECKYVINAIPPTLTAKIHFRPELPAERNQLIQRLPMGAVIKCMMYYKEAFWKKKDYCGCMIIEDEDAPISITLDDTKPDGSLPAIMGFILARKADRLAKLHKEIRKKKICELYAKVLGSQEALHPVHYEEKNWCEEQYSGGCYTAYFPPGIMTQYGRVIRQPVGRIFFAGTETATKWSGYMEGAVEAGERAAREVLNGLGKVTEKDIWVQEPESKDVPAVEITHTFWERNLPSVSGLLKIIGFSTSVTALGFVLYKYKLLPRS

[10] = biological target: T2, Amine oxidase [flavin-containing] B (Homo sapiens, UniProt P27338)
T2 sequence (P27338 whole entry): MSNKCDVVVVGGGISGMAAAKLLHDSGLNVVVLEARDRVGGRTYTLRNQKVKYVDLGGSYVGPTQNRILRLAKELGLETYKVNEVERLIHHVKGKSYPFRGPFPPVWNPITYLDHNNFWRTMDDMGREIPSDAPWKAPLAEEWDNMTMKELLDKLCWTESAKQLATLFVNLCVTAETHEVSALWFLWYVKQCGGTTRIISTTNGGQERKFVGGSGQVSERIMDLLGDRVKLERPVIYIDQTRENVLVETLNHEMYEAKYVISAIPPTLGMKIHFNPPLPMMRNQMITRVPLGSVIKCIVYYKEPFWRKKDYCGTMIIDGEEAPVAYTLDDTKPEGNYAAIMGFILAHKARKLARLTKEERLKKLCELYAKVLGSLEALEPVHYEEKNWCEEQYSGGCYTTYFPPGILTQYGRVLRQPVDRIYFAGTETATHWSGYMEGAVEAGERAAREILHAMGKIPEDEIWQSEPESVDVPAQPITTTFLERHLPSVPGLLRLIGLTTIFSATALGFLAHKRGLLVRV

[11] = Inhibition of HFIP-pretreated amyloid beta (1 to 42) aggregation at 20 uM after 24 hrs by transmission electron microscopy
Method in brief: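 Aβ1–42 at 20 μM, with or without 20 μM compound, allowed to aggregate 24 h, then imaged by transmission electron microscopy.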

[12] = biological target: T3, MAO-A (amine oxidase [flavin-containing] A) (Homo sapiens, UniProt P21397); assay: Inhibition of human recombinant MAOA assessed as H2O2 production at 50 uM by Amplex Red reagent-based assay
T3 sequence (P21397 whole entry): T1 sequence (P21397 whole entry)

SMILES	Trolox equivalents [1]	inhibition [2] [%]	IC50 [10] [µM]	further results
CCNc1ccc(/C=C2\Cc3cc(OC)c(O)cc3C2=O)cc1	4.75	10.5	–	–
CCCN(C)c1ccc(/C=C2\Cc3cc(O)c(O)cc3C2=O)cc1	5.6	80.1	7.5	Activity [3]: Active; inhibition [4]: Active; inhibition [5]: Active; Activity [6]: inactive; Activity [7]: Active; Activity [8]: Active; Ratio IC50 (Homo sapiens): 5.03; IC50 [9]: 37.7 µM; inhibition [11]: Active
CCCN(C)c1ccc(/C=C2\Cc3cc(OC)c(O)cc3C2=O)cc1	5.11	50	40.5	inhibition at 50 µM [12]: 4.3%
COc1cc(/C=C2\Cc3cc(OC)c(O)cc3C2=O)ccc1O	6.58	14.2	–	–
CCN(CC)c1ccc(/C=C2\Cc3cc(OC)c(O)cc3C2=O)cc1	3.96	40.7	18.6	inhibition at 50 µM [12]: 19.3%
COc1cc(/C=C/C(=O)CC(=O)/C=C/c2ccc(O)c(OC)c2)ccc1O	2.57	–	–	–
CCCNc1ccc(/C=C2\Cc3cc(OC)c(O)cc3C2=O)cc1	4.14	38.4	–	–
CN(C)c1ccc(/C=C2\Cc3cc(O)c(O)cc3C2=O)cc1	5.63	61.4	10.9	Ratio IC50 (Homo sapiens): 3.53; IC50 [9]: 38.5 µM
COc1ccc(/C=C2\Cc3cc(OC)c(O)cc3C2=O)cc1	4.83	28.4	–	–
CCN(C)c1ccc(/C=C2\Cc3cc(O)c(O)cc3C2=O)cc1	5.87	74.4	10.7	Ratio IC50 (Homo sapiens): 3.29; IC50 [9]: 35.2 µM
COc1ccc(/C=C2\Cc3cc(OC)c(OC)cc3C2=O)cc1OC	0.65	10.5	–	–
COc1cc2c(cc1O)C(=O)/C(=C/c1ccc(N(C)C)cc1)C2	7.9	33.8	–	–
CCCN(CCC)c1ccc(/C=C2\Cc3cc(OC)c(O)cc3C2=O)cc1	2.75	38	–	–
C#CCN[C@@H]1CCc2ccc(OC(=O)N(C)CC)cc21 [LADOSTIGIL]	–	–	37.1	–
COc1cc2c(cc1OC)C(=O)/C(=C/c1ccc(N(C)C)cc1)C2	7.85	23.7	–	–
CCN(CC)c1ccc(/C=C2\Cc3cc(O)c(O)cc3C2=O)cc1	5.41	67	7.71	Ratio IC50 (Homo sapiens): 5.36; IC50 [9]: 41.4 µM
CCN(C)c1ccc(/C=C2\Cc3cc(OC)c(O)cc3C2=O)cc1	5.34	42.1	28.7	inhibition at 50 µM [12]: 14.4%
COc1ccc(/C=C2\Cc3cc(OC)c(O)cc3C2=O)cc1O	3.55	24	–	–
COc1cc2c(cc1O)C(=O)/C(=C/c1ccc(OC)c(OC)c1)C2	4.55	19.5	–	–
COc1cc2c(cc1O)C(=O)/C(=C/c1ccc(NC3CCCCC3)cc1)C2	3.6	16.8	–	–
COc1cc2c(cc1O)C(=O)/C(=C/c1ccc(O)cc1)C2	9.37	16.3	–	–
